Ecoli rRNA inh = selective bacterial rRNA inhibition in E. coli | E. coli WT GFP vs humanized-ribosome RFP mutants, fluorescence, 24 h; active compounds read low; DMSO median 0, no signal -100 | GFP signal change (wild-type ribosome), % (concentration not given with the values) | 350,000 tested, 1.6% active;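 active = significant combined selectivity score with lowered wild-type GFP, culture density cut under 30%, mutant RFP and density less affected; inactive = any of these conditions unmet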
E-sel inducer = E-selectin induction on HUVECs. HUVEC E-selectin immunofluorescence imaging; normalized: neutral wells 0, TNF-alpha wells 100. activation, % at 7.58 µM. 260,000 tested, 0.37% active;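 active = mean E-selectin-positive cell signal at least 10% of the positive control, reached in at least 60% of replicates, without over 20% cell loss; inconclusive = no rule given, readout overlaps actives, possibly toxicity-flagged; inactive = the rest, including those meeting only one limit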
Target sequence (P16581 whole entry, looked up): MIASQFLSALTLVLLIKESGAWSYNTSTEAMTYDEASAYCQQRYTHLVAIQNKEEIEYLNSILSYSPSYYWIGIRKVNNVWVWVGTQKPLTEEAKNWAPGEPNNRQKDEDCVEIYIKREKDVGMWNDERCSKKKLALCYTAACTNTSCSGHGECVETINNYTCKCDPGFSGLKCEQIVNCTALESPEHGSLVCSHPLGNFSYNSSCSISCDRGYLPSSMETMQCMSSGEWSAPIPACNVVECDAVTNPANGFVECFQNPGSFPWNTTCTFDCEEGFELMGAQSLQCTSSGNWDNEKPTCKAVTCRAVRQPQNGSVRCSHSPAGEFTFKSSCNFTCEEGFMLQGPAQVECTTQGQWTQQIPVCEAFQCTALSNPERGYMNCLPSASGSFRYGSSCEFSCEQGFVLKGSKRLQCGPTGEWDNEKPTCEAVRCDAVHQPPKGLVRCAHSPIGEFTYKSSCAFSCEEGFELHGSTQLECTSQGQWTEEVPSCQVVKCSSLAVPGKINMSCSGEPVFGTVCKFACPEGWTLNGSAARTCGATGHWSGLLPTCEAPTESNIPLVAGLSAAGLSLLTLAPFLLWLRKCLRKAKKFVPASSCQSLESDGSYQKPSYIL
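Read-out basis: % PE-positive cells; Test system: HUVEC primary endothelial cells; Technique: immunofluorescence imaging; Dosing: single-point compound dose.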
EWS-Fli block = inhibitors of EWS/Fli oncoprotein transcriptional activity; AID 651661; inhibition, % at 12.6 µM; A673 NR0B1-luciferase reporter, viability-normalised; 350,000 tested, 0.67% active;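 active = mean inhibition of at least 50% after viability correction, with every replicate also passing that limit; inconclusive = mean reaches 50% but only one of two replicates passes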;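 note: firefly luciferase signal divided by Alamar Blue viability fluorescence both relative to DMSO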
LGR2 inh = Drosophila LGR2 receptor signaling inhibition; HEK293 LGR2, CRE-luciferase, bursicon-stimulated, 4 h; inhibition, % at 9.99 µM; 380,000 tested, 0.35% active; AID 720647;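 active = drop in luminescence signal, shown as inhibition above about 50% in the replicate tests, limit read from the data, passing the limit was not always enough; inconclusive = probably only some replicates passing the limit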;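 note: agonist challenge used bursicon conditioned medium at about half maximal strength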
Hits are given with their value; - = inactive; ? = inconclusive; . = no result given; ! = a repeat was not active. Most compounds without a hit are left out; they make up all but 2.4% or so of the library.

SMILES	Ecoli rRNA inh	E-sel inducer	EWS-Fli block	LGR2 inh
COc1ccccc1NC(=O)COc1ccc2ccccc2c1	-31	-	-	-
CCOC(=O)N1CCN(S(=O)(=O)c2ccc(C(=O)NNc3nc4c(C)cc(C)cc4s3)cc2)CC1	.	-	-	.
CCCc1nc2c(=O)n(C)c(=O)nc-2n(C)n1	-	-	-	102
COc1cc(-c2noc(C)c2/C=C/c2cccc([N+](=O)[O-])c2)cc(OC)c1OC	-	-	54.2	-
CN1Cc2c(N3CCOCC3)nc3sc(C(=O)c4ccccc4)c(N)c3c2CC1(C)C	-36.2	-	-	-
C[C@@H]1CN([C@H](C)CO)C(=O)Cc2cc(NC(=O)Nc3ccccc3)ccc2O[C@@H]1CN(C)C	-	46	-	-
COc1ccc(OC)c(CCNC(=O)c2ccc(CS(=O)Cc3ccc(Cl)cc3)o2)c1 (stereo not given)	-28.4	-	.	-
C[C@H]1CN(C)C(=O)Cc2cc(N)ccc2O[C@@H]1CN(C)S(C)(=O)=O	-	.	.	.
COc1ccc(CC2C(=O)NC(C)C(=O)N(C)C3Cc4ccc(cc4)Oc4cc(ccc4O)CC(C(=O)NC(C)C(=O)NC(C)C(=O)N2C)N(C)C3=O)cc1 (stereo not given)	-	-	66	103
Cc1ccc(S(=O)(=O)N(C)C[C@@H]2Oc3c(NS(=O)(=O)c4ccc(F)cc4)cccc3C(=O)N([C@H](C)CO)C[C@H]2C)cc1	-	-	-	-
O=[N+]([O-])c1ccccc1S(=O)(=O)Nc1ccc(S(=O)(=O)Nc2nccs2)cc1	-	.	-	-
CO[C@H]1CC[C@H]2CCOc3ccc(C#N)cc3C(=O)N(C)C[C@H](c3ccccc3)CC(=O)N(C)C[C@@H]1O2	-	-	-	-
COc1ccc(S(=O)(=O)Nc2ccc3c(c2)C(=O)N([C@H](C)CO)C[C@@H](C)[C@H](CN(C)Cc2ccc(Cl)c(Cl)c2)O3)cc1	-	40	-	-
CCNC(=O)/C(C#N)=C/c1c(N(Cc2ccccc2)Cc2ccccc2)nc2ccccn2c1=O	-18	-	-	-
S=c1[nH]nc(C(c2ccccc2)C2CCCCC2)o1 (stereo not given)	-27.0	.	-	-
C[C@H](CO)N1C[C@H](C)[C@H](CN(C)C(=O)Nc2cccc3ccccc23)Oc2c(NC(=O)c3ccncc3)cccc2C1=O	-	-	-	-
Cn1cnc([N+](=O)[O-])c1S(=O)(=O)Oc1ccc(Cl)cc1	.	.	64	-
COc1ccc(CNC(=O)Cn2nc(C(F)(F)F)c(Br)c2C)cc1	-	-	-	-
CN(C)CC(=O)N1[C@@H](CO)[C@H](c2ccccc2)C12CN(C(=O)C1CCCC1)C2	-	.	.	.
c1ccc(Cn2c[n+](Cc3ccccc3)cn2)cc1	-	42.8	-	-
O=S(=O)(c1cc(C(F)(F)F)ccc1Cl)N1CCN(Cc2ccc(OCCO)cc2)CC1	.	.	-	.
O=C(C[n+]1cc(-c2ccc(Br)cc2)n2c1CCCCC2)c1ccccc1	-	.	-	-
COc1ccc(NC(=O)CN(c2cc(C)cc(C)c2)S(=O)(=O)c2c(C)n[nH]c2C)cc1	-	.	-	-
CO[C@H]1CN(C)C(=O)c2cc(NC(=O)c3nc4ccccc4s3)ccc2OC[C@@H](C)NC[C@@H]1C	-	-	54	-
CCOC(=O)N1CCC(N2Cc3cccc(C(=O)Nc4ccccc4OC)c3C2=O)CC1	-21	.	-	-
SMILES	Ecoli rRNA inh	E-sel inducer	EWS-Fli block	LGR2 inh
CCN(CC)CCCNC(=O)c1cc2c(=O)n(CC)c3ccccc3c2s1	-	-	-	-
CS(=O)(=O)c1ccc(C(=O)NCCN2C(=O)S/C(=C\c3cccnc3)C2=O)cc1[N+](=O)[O-]	-	.	63.9	68.7
C[C@H](CO)N1C[C@H](C)[C@@H](CN(C)C)Oc2ccc(NC(=O)Nc3ccccc3)cc2CC1=O	-	-	-	-
O=C1c2cccc3c2N(CCC3)C(=O)C1(F)c1ccccc1 (stereo not given)	-17.1	-	-	.
COc1cccc(-c2ccc([C@H]3[C@@H](CO)N(C(=O)c4ccccn4)[C@H]3C#N)cc2)c1	-	-	-	66.1
Cc1ccc(Cl)cc1N1CCN(C(=O)c2noc(C)c2[N+](=O)[O-])CC1	-	.	70	-
C[C@H]1CCCCO[C@H](CN(C)C(=O)C2CCCCC2)[C@@H](C)CN([C@@H](C)CO)C(=O)c2cc(NC(=O)Nc3cccc4ccccc34)ccc2O1	-	-	?	-
COCC(=O)N(C)C[C@@H]1Oc2ncc(C3=CCCC3)cc2C(=O)N([C@@H](C)CO)C[C@@H]1C	-	-	-	-
Cc1ccc(S(=O)(=O)Nc2ccc3c(c2)C(=O)N([C@H](C)CO)C[C@@H](C)[C@H](CN(C)Cc2ccccc2)OCCCC[C@@H](C)O3)cc1	-	.	-	-
C[C@H]1CN([C@@H](C)CO)C(=O)Cc2cc(NC(=O)Nc3ccc4c(c3)OCO4)ccc2O[C@@H]1CN(C)C	-	233	-	-
O=C(N/N=C/c1ccccc1O)C(=O)N1CCCCCC1	-24.6	.	.	-
COc1ccc(C(=O)/C=C/C(=O)N(Cc2ccccc2)C(C(=O)NC2CCCCC2)c2ccncc2)c(O)c1 (stereo not given)	-	.	-	-
C[C@@H]1CN([C@H](C)CO)C(=O)c2cc(NC(=O)c3ccccc3)ccc2O[C@@H](C)CCCCO[C@H]1CN(C)C(=O)NC1CCCCC1	-	-	-	-
c1coc(-c2cnc3ccccc3n2)c1	-	.	-	-
O=c1c(Cc2c(F)cccc2Cl)c(O)ccn1C1CC1	-31.0	-	-	-
Clc1ccc(-c2nc3ccc(Br)cn3c2Cc2ccsc2)cc1	-22.9	-	-	-
O=C(c1ccc2c(c1)OCO2)N1C[C@@H]2N[C@H](C1)C2c1ccc(-c2cccnc2)cc1 (stereo not given in full)	-	-	64!	-
COc1ccc(C(=O)/C=C/C(=O)N(CC(=O)NC2CCCCC2)Cc2ccccc2OC)c(O)c1	-	-	?	?
Cc1cc(C(=O)COC(=O)c2ccc[nH]c2=O)c(C)n1-c1ccccc1F	-	-	-	-
C[C@H](CO)N1C[C@H](C)[C@@H](CN(C)Cc2cncnc2)Oc2ncc(-c3ccc(C#N)cc3)cc2C1=O	-	-	-	-
C[C@@H]1CN([C@H](C)CO)C(=O)Cc2cc(NC(=O)Cn3cnnn3)ccc2O[C@H]1CN(C)C(=O)Nc1ccc(C(F)(F)F)cc1	-	32.3	-	-
COc1ccccc1N(CC(=O)NCCSCc1ccccc1)S(=O)(=O)c1ccccc1	-15	-	-	-
COCC(=O)N(C)C[C@H]1Oc2ncc(-c3ccc(C)cc3)cc2C(=O)N([C@H](C)CO)C[C@H]1C	-	-	-	-
CCOC(=O)c1c(CS(=O)(=O)c2ccccc2)n(C)c2cc(Br)c(O)cc12	-19	.	-	.
C[C@@H]1CCCCO[C@H](CN(C)C(=O)Nc2cccc3ccccc23)[C@@H](C)CN([C@H](C)CO)C(=O)c2cc(NS(=O)(=O)c3cn(C)cn3)ccc2O1	-	-	-	-
COc1ccc(C(CC(=O)c2ccccc2)CC(=O)c2ccccc2)cc1	-	-	-	-
